The values below come from ChEMBL document CHEMBL1122238, “Synthesis of analogues of pepstatin. Effect of structure in subsites P1', P2', and P2 on inhibition of porcine pepsin” (J Med Chem, 1983).

Each structure is given as a SMILES string. Non-standard residues stand in square brackets, D forms with d. Residues, ends and D or L forms follow the SMILES beside them. *: point of attachment. Sta = CC(C)C[C@H](N)[C@@H](O)CC(=O)O; Isovaleryl = CC(C)CC(=O)*

T1 sequence (P00791 whole entry): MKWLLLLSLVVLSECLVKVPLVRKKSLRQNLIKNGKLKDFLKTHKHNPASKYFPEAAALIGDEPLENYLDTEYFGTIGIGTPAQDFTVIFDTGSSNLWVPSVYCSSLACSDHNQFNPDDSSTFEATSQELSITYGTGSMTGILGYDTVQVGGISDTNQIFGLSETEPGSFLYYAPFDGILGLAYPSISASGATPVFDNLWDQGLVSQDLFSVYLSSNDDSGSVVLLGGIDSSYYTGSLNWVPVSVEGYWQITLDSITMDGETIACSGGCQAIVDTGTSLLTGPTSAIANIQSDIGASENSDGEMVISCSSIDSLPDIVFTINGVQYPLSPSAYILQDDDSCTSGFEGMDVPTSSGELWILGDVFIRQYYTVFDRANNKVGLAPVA

The first test addresses T1, Pepsin A (Sus scrofa, UniProt P00791). The test can be described thus: Tested for time independent inhibition constant against porcine pepsin. In short, it runs like this: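 Pepsin (porcine) cleavage of Phe-Gly-His-Phe(NO2)-Phe-Ala-Phe-OMe (Km 4.0 × 10^-5 M), monitored by spectrophotometer. Reactions started with enzyme, giving linear steady-state initial velocities. Inhibitors were usually in 1% methanol v/v, or 10% if poorly soluble. IC50 came from inhibited versus uninhibited velocity and was converted to Ki by the Cha equation, Ki = (IC50 − Et/2)(1 + S/Km)^-1.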
`CC(C)CCNC(=O)CNC(=O)CC(O)C(CC(C)C)NC(=O)C(NC(=O)CC(C)C)C(C)C` (stereo unspecified): the Ki was determined as 56 nM.
On the same count and under the same terms, the result for `COC(=O)C(C)NC(=O)CC(O)C(CC(C)C)NC(=O)C(NC(=O)CC(C)C)C(C)C` (stereo unspecified) reads 600 nM; that for `COC(=O)CNC(=O)C(C)NC(=O)CC(O)C(CC(C)C)NC(=O)C(NC(=O)CC(C)C)C(C)C` (stereo unspecified), 68 nM; that for `CCOC(=O)CC(O)C(CC(C)C)NC(=O)C(NC(=O)CC(C)C)C(C)C` (stereo unspecified), 800 nM.
Compound `CC(C)CCNC(=O)C(C)NC(=O)CC(O)C(CC(C)C)NC(=O)C(CC(C)C)NC(=O)CC(C)C` (stereo unspecified) yielded a Ki of 13 nM.
For the compound `CC(C)CCNC(=O)C(C)NC(=O)CC(O)C(CC(C)C)NC(=O)CNC(=O)CC(C)C` (stereo unspecified), the Ki came out at 100 nM.
In turn, `CC(C)CC(=O)NC(C(=O)NC(CC(C)C)C(O)CC(=O)NC(C)C)C(C)C` (stereo unspecified) came in with a Ki of 300 nM.
Still for that read-out and setting: then `CNC(=O)C(C)NC(=O)CC(O)C(CC(C)C)NC(=O)C(NC(=O)CC(C)C)C(C)C` (stereo unspecified), with 140 nM; and `CCOC(=O)C[C@H](O)[C@H](CC(C)C)NC(=O)[C@@H](NC(=O)[C@@H](NC(=O)CC(C)C)C(C)C)C(C)C` (Isovaleryl-Val-Val-[Sta]-OEt), with 10 nM.

For another test, the target named is T1, Pepsin A. The test is described as follows: Tested for time dependent inhibition constant against porcine pepsin. The procedure, abridged: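 Porcine pepsin with synthetic heptapeptide substrate Phe-Gly-His-Phe(NO2)-Phe-Ala-Phe-OMe (Km 4.0 × 10^-5 M), followed spectrophotometrically. Enzyme preincubated with inhibitor for 10 min, and the reaction started by adding substrate. Velocities taken at apparent steady state. Inhibitor solutions generally contained 1% methanol v/v, and 10% for poorly soluble ones. IC50 converted to Ki by the Cha equation, correcting for total enzyme and S/Km.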
Regarding `CC(C)CC(=O)NC(C(=O)NC(CC(C)C)C(O)CC(=O)NC(C)C(=O)NC(C)C)C(C)C` (stereo unspecified), the Ki was found to be 20 nM.
On the same count and under the same terms, then `CC(C)CCNC(=O)C(C)NC(=O)CC(O)C(CC(C)C)NC(=O)C(NC(=O)CC(C)C)C(C)C` (stereo unspecified), with 3 nM; and `CC(C)CCNC(=O)C(CC(C)C)NC(=O)CC(O)C(CC(C)C)NC(=O)C(NC(=O)CC(C)C)C(C)C` (stereo unspecified), with 4.6 nM; and `COC(=O)C(CC(C)C)NC(=O)C(C)NC(=O)CC(O)C(CC(C)C)NC(=O)C(NC(=O)CC(C)C)C(C)C` (stereo unspecified), with 1.1 nM.
The same measure, in the same setting: then `COC(=O)C(Cc1ccccc1)NC(=O)C(C)NC(=O)CC(O)C(CC(C)C)NC(=O)C(NC(=O)CC(C)C)C(C)C` (stereo unspecified), with 1.5 nM; and `CC(C)CCNC(=O)C(C)NC(=O)CC(O)C(CC(C)C)NC(=O)C(C)NC(=O)CC(C)C` (stereo unspecified), with 30 nM; and `COC(=O)[C@H](C)NC(=O)C[C@H](O)[C@H](CC(C)C)NC(=O)[C@@H](NC(=O)[C@@H](NC(=O)CC(C)C)C(C)C)C(C)C` (Isovaleryl-VV[Sta]A-OMe), with 3.5 nM.
